These results are taken from ChEMBL document CHEMBL1155462, “Structure-activity relationship for thiohydantoin androgen receptor antagonists for castration-resistant prostate cancer (CRPC)” (J Med Chem, 2010).

Experiment [1] concerns LNCaP. The experiment is described as follows: Inhibition of prostate specific antigen expression in human LNCAP cells at 0.625 to 20 uM in presence of fetal bovine serum. In kind it is functional, cell-based.
Experiment [2] deals with T1, Androgen receptor (Rattus norvegicus) (UniProt P15207).
T1 sequence (whole entry): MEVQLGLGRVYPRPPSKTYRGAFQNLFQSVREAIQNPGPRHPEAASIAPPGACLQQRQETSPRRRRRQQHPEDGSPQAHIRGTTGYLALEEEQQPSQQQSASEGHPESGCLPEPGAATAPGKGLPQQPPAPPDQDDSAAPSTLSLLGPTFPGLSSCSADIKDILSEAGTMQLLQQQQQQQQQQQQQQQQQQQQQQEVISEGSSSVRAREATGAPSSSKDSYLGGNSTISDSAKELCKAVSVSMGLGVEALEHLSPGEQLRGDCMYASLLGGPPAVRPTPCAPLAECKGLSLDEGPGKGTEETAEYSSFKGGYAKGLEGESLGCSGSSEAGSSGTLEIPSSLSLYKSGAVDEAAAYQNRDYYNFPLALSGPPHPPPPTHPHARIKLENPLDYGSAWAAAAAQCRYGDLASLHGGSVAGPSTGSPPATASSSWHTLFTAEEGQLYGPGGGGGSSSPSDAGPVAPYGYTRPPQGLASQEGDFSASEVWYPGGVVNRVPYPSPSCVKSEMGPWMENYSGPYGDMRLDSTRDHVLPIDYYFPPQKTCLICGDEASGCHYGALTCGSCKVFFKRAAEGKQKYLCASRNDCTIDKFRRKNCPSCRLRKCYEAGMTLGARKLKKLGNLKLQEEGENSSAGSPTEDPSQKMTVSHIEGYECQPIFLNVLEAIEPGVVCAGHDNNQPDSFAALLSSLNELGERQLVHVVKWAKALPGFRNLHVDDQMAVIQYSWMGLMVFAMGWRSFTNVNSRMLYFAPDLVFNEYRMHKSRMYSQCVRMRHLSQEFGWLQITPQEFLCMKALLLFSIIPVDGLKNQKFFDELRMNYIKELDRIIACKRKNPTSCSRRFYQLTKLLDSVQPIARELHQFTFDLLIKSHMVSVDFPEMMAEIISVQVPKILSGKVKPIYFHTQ
As to the kind of experiment: Antagonist activity at androgen receptor in rat prostate gland at 0.625 to 20 uM by luciferase reporter gene assay. In kind it is functional, tissue-based.

Experiment [3] has as its target T1, Androgen receptor (Rattus norvegicus). The experiment is described as follows: Antagonist activity at androgen receptor in rat prostate gland at 1.25 to 10 uM by luciferase reporter gene assay. The format is functional, tissue-based.
The subject of experiment [4] is LNCaP. As to the kind of experiment: Inhibition of prostate specific antigen expression in human LNCAP cells at 1.25 to 10 uM in presence of fetal bovine serum. In kind it is functional, cell-based.
Experiment [5] has as its system LNCaP. As to the kind of experiment: Inhibition of prostate specific antigen expression in human LNCAP cells at 0.625 to 5 uM in presence of fetal bovine serum. The format is functional, cell-based.
Experiment [6] deals with LNCaP. The experiment is described as follows: Inhibition of prostate specific antigen secretion in human LNCAP cells expressing androgen receptor at 1.25 to 10 uM in presence of charcoal stripped serum. In kind it is functional, cell-based. The procedure, abridged: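 LNCaP/AR cells were made by viral infection with an AR cDNA to express 3–5 fold higher AR levels, mimicking CRPC. They were assayed in charcoal-stripped serum to mimic androgen depletion. Read-out was PSA level, with DMSO as the vehicle.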

Experiment [7] concerns LNCaP. As to the kind of experiment: Inhibition of prostate specific antigen expression in human LNCAP cells in presence of fetal bovine serum. In kind it is functional, cell-based.

Calls of active or inactive are those of the source. No cut-off for these calls is given here.

For `CC1(C)C(=O)N(c2ccc(C#N)c(C(F)(F)F)c2)C(=S)N1c1ccc(N=[N+]=[N-])cc1`, the outcome (in the experiment on LNCaP [1]; in experiment [2]) was Active.
`CCCC1C(=O)N(c2ccc(C#N)c(C(F)(F)F)c2)C(=S)N1c1ccc(C)cc1` (configuration not stated): the result in experiment [2] was inactive.
Turning to `COC(=O)c1ccc(N2C(=S)N(c3ccc(C#N)c(C(F)(F)F)c3)C(=O)C2(C)C)cc1`, in experiment [3], the result was Active.
As for `CCC1(C)C(=O)N(c2ccc(C)cc2)C(=S)N1c1ccc(C#N)c(C(F)(F)F)c1` (configuration not stated), the result in experiment [2] was inactive.
For `Cc1ccc(N2C(=S)N(c3ccc(C#N)c(C(F)(F)F)c3)/C(=N\C(=S)Nc3ccc(C#N)c(C(F)(F)F)c3)C2(C)C)cc1`, the result (with LNCaP [4]; in experiment [3]) was Active.
As for `Cc1ccc(N2C(=S)N(c3ccc(C#N)c(C(F)(F)F)c3)C(=O)C2C)cc1` (configuration not stated), the result in experiment [2] was inactive.
As for `Cc1ccc(N2C(=S)N(c3ccc(C#N)c(C(F)(F)F)c3)C(=O)C23CCN(C)CC3)cc1`, the outcome in the experiment on LNCaP [1] was inactive.
Take `CC1(C)C(=O)N(c2ccc(C#N)c(C(F)(F)F)c2)C(=S)N1c1ccc(N)cc1`: the result (in the experiment with LNCaP [1]; in experiment [2]) was Active.
With `Cc1ccc(N2C(=S)N(c3ccc(C#N)c(C(F)(F)F)c3)C(=N)C23CCC3)cc1`, the result in the experiment on LNCaP [5] and with LNCaP [4] was Active.
As to `N#Cc1ccc(N2C(=O)C3(CCC3)N(c3ccc(CCCC(N)=O)cc3)C2=S)cc1C(F)(F)F`, in the experiment with LNCaP [6], the inhibition result is “Active”.
On to `Cc1ccc(N2C(=S)N(c3ccc(C#N)c(C(F)(F)F)c3)C(=O)C2(C)CF)cc1` (configuration not stated), for which, in the experiment on LNCaP [5], the outcome was Active.
The same measure, in the same setting: with `CC1(C)C(=S)N(c2ccc(C#N)c(C(F)(F)F)c2)C(=S)N1c1ccc(O)cc1` the entry was “Active”.
For the compound `N#Cc1ccc(N2C(=O)C3(CCC3)N(c3ccc(CCC(=O)NCCO)cc3)C2=S)cc1C(F)(F)F`, the inhibition entry in the experiment with LNCaP [6] was “Active”.
In the case of `Cc1ccc(N2C(=S)N(c3ccc(C#N)c(C(F)(F)F)c3)C(=O)C2(CCl)CCl)cc1`, the result in the experiment with LNCaP [5] was inactive.
Regarding `N#Cc1ccc(N2C(=O)C3(CCC3)N(c3ccc(O)cc3F)C2=S)cc1C(F)(F)F`, in experiment [3], the outcome was Active.
For the compound `CC1(C)C(=O)N(c2ccc(C#N)c(C(F)(F)F)c2)C(=S)N1c1ccc(C(F)(F)F)cc1`, in the experiment on LNCaP [4], the outcome was Active.
For `Cc1ccc(N2C(=S)N(c3ccc(C#N)c(C(F)(F)F)c3)/C(=N\C(=S)Nc3ccccc3)C23CCC3)cc1`, the result (in the experiment on LNCaP [4]; in experiment [3]) was Active.
For `N#Cc1ccc(N2C(=O)C3(CCC3)N(c3ccc(/C=C/CO)cc3)C2=S)cc1C(F)(F)F`, in the experiment with LNCaP [7], the IC50 worked out at 0.1 µM.
Take `Cc1ccc(N2CC(=O)N(c3ccc(C#N)c(C(F)(F)F)c3)C2=S)cc1`: the outcome in experiment [2] was inactive.
As to `CC1(C)C(=O)N(c2ccc(C#N)c(C(F)(F)F)c2)C(=S)N1CCCCCCCN=[N+]=[N-]`, the result with LNCaP [1] was Active.
Turning to `CC1(C)C(=O)N(c2ccc(C#N)c(C(F)(F)F)c2)C(=S)N1CCCCO`, the outcome in the experiment on LNCaP [1] and in the experiment with LNCaP [4] was Active.
As to `C/N=C1\N(c2ccc(C#N)c(C(F)(F)F)c2)C(=S)N(c2ccc(C)cc2)C12CCC2`, the outcome (with LNCaP [4]; in experiment [3]) was Active.
For the compound `CS(=O)(=O)c1ccc(N2C(=S)N(c3ccc(C#N)c(C(F)(F)F)c3)C(=O)C23CCC3)cc1`, the result in experiment [3] was Active.
Consider `Cc1ccc(N2C(=S)N(c3ccc(C#N)c(C(F)(F)F)c3)C(=O)C23CCCCC3)cc1`, for which the outcome in the experiment with LNCaP [1] was inactive.
On to `CC(O)c1ccc(N2C(=S)N(c3ccc(C#N)c(C(F)(F)F)c3)C(=O)C23CCC3)cc1` (configuration not stated), for which the 50% inhibitory concentration (IC50) in the experiment with LNCaP [7] was found to be 0.2 µM.
`N#Cc1ccc(N2C(=O)C3(CCC3)N(c3ccc(O)cc3)C2=S)cc1C(F)(F)F`: the outcome in the experiment on LNCaP [4] was Active.
In the case of `Cc1ccc(N2C(=S)N(c3ccc(C#N)c(C(F)(F)F)c3)C(=O)C23CCCC3)cc1`, the result in the experiment on LNCaP [1] and with LNCaP [4] was Active.
With `CCC1(CC)C(=O)N(c2ccc(C#N)c(C(F)(F)F)c2)C(=S)N1c1ccc(C)cc1`, the result in experiment [2] was inactive.
With `CC1(C)C(=O)N(c2ccc(C#N)c(C(F)(F)F)c2)C(=S)N1c1ccccc1`, the result (in the experiment with LNCaP [1]; in experiment [2]) was Active.
Turning to `CCC1(CC)C(=O)N(c2ccc(C)cc2)C(=S)N1c1ccc(C#N)c(C(F)(F)F)c1`, the result in experiment [2] was inactive.
With `CC1(C)C(=O)N(c2ccc(C#N)c(C(F)(F)F)c2)C(=S)N1CCCN=[N+]=[N-]`, the outcome in the experiment with LNCaP [1] was Active.
For the compound `N#Cc1ccc(N2C(=O)C3(CCC3)N(c3ccc(CCC(N)=O)cc3)C2=S)cc1C(F)(F)F`, in the experiment on LNCaP [6], the inhibition entry is “Active”.
In the case of `Cc1ccc(N2/C(=N/c3ccc(C#N)c(C(F)(F)F)c3)S/C(=N\C(=S)Nc3ccc(C#N)c(C(F)(F)F)c3)C23CCC3)cc1`, the outcome (with LNCaP [4]; in experiment [3]) was Active.
Take `N#Cc1ccc(N2C(=O)C3(CCC3)N(c3ccc(-c4ccccc4)cc3)C2=S)cc1C(F)(F)F`: the result in the experiment with LNCaP [4] was Active.
Take `Cc1ccc(N2C(=S)N(c3ccc(C#N)c(C(F)(F)F)c3)/C(=N\C(=S)Nc3ccc(C#N)c(C(F)(F)F)c3)C23CCC3)cc1`: the result (in the experiment on LNCaP [4]; in experiment [3]) was Active.
For the compound `CCC1(C)C(=O)N(c2ccc(C#N)c(C(F)(F)F)c2)C(=S)N1c1ccc(C)cc1` (configuration not stated), in experiment [2], the outcome was inactive.
For `N#Cc1ccc(N2C(=O)C3(CCC3)N(c3ccc(/C=C/C(N)=O)cc3)C2=S)cc1C(F)(F)F`, the IC50 in the experiment with LNCaP [7] worked out at 0.1 µM.
Regarding `CC1(C)C(=O)N(c2ccc(C#N)c(C(F)(F)F)c2)C(=S)N1c1ccc(O)cc1`, the outcome (in the experiment on LNCaP [1]; in experiment [2]; in the experiment with LNCaP [5]) was Active.
Take `Cc1ccccc1N1C(=S)N(c2ccc(C#N)c(C(F)(F)F)c2)C(=O)C12CCC2`: the outcome in the experiment on LNCaP [5] was Active.
On to `Cc1ccc(N2/C(=N/c3ccc(C#N)c(C(F)(F)F)c3)S/C(=N\C(=S)Nc3ccc(C#N)c(C(F)(F)F)c3)C2(C)C)cc1`, for which the outcome (in the experiment on LNCaP [4]; in experiment [3]) was Active.
As to `CNC(=O)c1ccc(N2C(=S)N(c3ccc(C#N)c(C(F)(F)F)c3)C(=O)C23CCC3)cc1`, the outcome in experiment [3] was Active.
For the compound `Cc1ccc(N2C(=S)N(c3ccc(C#N)c(C(F)(F)F)c3)C(=N)C2(C)C)cc1`, the result with LNCaP [5] was Active.
On to `N#Cc1ccc(N2C(=O)C3(CCC3)N(c3ccc(N4CCNCC4)cc3)C2=S)cc1C(F)(F)F`, for which the inhibition result in the experiment on LNCaP [6] was “Active”.
Turning to `CC1(C)C(=O)N(c2ccc(C#N)c(C(F)(F)F)c2)C(=S)N1CCCCCN=[N+]=[N-]`, the result in the experiment on LNCaP [1] was Active.
On the same count and under the same terms, with `Cc1ccc(N2C(=S)N(c3ccc(C#N)c(C(F)(F)F)c3)C(=O)C23CCCCCCC3)cc1` the entry was “inactive”.
In the case of `N#Cc1ccc(N2C(=O)C3(CCC3)N(c3ccccc3C(=O)O)C2=S)cc1C(F)(F)F`, in the experiment with LNCaP [5], the outcome was inactive.
On to `CC1(C)C(=O)N(c2ccc(C#N)c(C(F)(F)F)c2)C(=O)N1c1ccc(O)cc1`, for which the result (in the experiment on LNCaP [5]; in experiment [3]) was Active.
Take `CCC1C(=O)N(c2ccc(C#N)c(C(F)(F)F)c2)C(=S)N1c1ccc(C)cc1` (configuration not stated): the result in experiment [2] was inactive.
Take `CNC(=O)c1ccc(N2C(=S)N(c3ccc(C#N)c(C(F)(F)F)c3)C(=O)C2(C)C)cc1`: in experiment [3], the result was Active.
With `CC/N=C1\N(c2ccc(C#N)c(C(F)(F)F)c2)C(=S)N(c2ccc(C)cc2)C1(C)C`, the result (in the experiment on LNCaP [4]; in experiment [3]) was Active.
On to `CC1(C)C(=O)N(c2ccc(C#N)c(C(F)(F)F)c2)C(=S)N1CCCCCCN=[N+]=[N-]`, for which the outcome in the experiment with LNCaP [1] was Active.
As to `Cc1ccc(N2C(=S)N(c3ccc(C#N)c(C(F)(F)F)c3)/C(=N\C(=S)Nc3ccc(C#N)c(C(F)(F)F)c3)C2(C)CF)cc1` (configuration not stated), the outcome (in the experiment with LNCaP [4]; in experiment [3]) was Active.
Take `CS(=O)(=O)N1CCN(c2ccc(N3C(=S)N(c4ccc(C#N)c(C(F)(F)F)c4)C(=O)C34CCC4)cc2)CC1`: the inhibition entry in the experiment with LNCaP [6] was “Active”.
Take `CNC(=O)CCc1ccc(N2C(=S)N(c3ccc(C#N)c(C(F)(F)F)c3)C(=O)C23CCC3)cc1`: in the experiment with LNCaP [6], the inhibition entry is “Active”.
`Cc1ccc(N2C(=S)N(c3ccc(C#N)c(C(F)(F)F)c3)C(=O)C23CCCCCC3)cc1`: the outcome with LNCaP [1] was inactive.
